# T cruzi inh: blocks replication of Trypanosoma cruzi; T. cruzi beta-gal in NIH3T3, luminescence, 90 h; 300,000 tested, 1.4% active; inhibition, % (concentration not given with the values);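 active = mean inhibition across valid replicates above about 55%, limit read from the data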;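 also: signal also drops with host cell toxicity which is not excluded here; 0% = plate median of DMSO wells and 100% = zero luminescence signal; higher percent means less beta-gal luminescence so fewer parasites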
#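 System – NIH/3T3 host cells with β-galactosidase reporter T. cruzi · Doses – single 50 nL compound addition per well in DMSO · Reagent – 5000 T. cruzi trypomastigotes/well · Medium – Low-serum DMEM with 2% FBS · Timing – ≥90 h infection period, 3 h prior cell attachment · Evaluation – parasite load inhibition, % · Technique – GalScreen luminescence, 60 min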
# CR mimetic SO: lowers age-related superoxide in aged yeast cells; 330,000 tested, 0.18% active; superoxide response (% of plate mean), % at 10 µM; S. cerevisiae aged cells, superoxide DHE fluorescence; active compounds read low;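 active = superoxide response under a set limit, about three screen SD below normal, cut at about 65% in these data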;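 also: yeast aged for seven days with compound at 30 °C before DHE staining; 100% = average MFI of all compound-treated wells on the plate with controls excluded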
# AI-2 QS mod: modulators of Vibrio harveyi AI-2 quorum sensing system; Vibrio harveyi JMH597 AI-2 luminescence/OD600 ratio, 9 h; active compounds read low; strain lacks LuxN and CqsS sensors; 0 = neutral-control median; activity change, % at 7.5 µM; 300,000 tested, 0.4% active; AID 2094; in the data active = activity change below about -75%, passing the limit was not always enough;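 also: luminescence divided by OD600 gain over 9 h not by final OD600 alone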
# CendR NRP1 mod: NRP-1/CendR interaction modulation | FAM-RPARPAR peptide binding to NRP-1, fluorescence polarization | inhibition, % at 25 µM | 360,000 tested, 0.85% active;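 active = inhibition or corrected inhibition above about 18%, plus a signal ratio from 0.5 to 1.5, limit read from the data, passing the limit was not always enough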
# Target sequence (O14786 whole entry, looked up): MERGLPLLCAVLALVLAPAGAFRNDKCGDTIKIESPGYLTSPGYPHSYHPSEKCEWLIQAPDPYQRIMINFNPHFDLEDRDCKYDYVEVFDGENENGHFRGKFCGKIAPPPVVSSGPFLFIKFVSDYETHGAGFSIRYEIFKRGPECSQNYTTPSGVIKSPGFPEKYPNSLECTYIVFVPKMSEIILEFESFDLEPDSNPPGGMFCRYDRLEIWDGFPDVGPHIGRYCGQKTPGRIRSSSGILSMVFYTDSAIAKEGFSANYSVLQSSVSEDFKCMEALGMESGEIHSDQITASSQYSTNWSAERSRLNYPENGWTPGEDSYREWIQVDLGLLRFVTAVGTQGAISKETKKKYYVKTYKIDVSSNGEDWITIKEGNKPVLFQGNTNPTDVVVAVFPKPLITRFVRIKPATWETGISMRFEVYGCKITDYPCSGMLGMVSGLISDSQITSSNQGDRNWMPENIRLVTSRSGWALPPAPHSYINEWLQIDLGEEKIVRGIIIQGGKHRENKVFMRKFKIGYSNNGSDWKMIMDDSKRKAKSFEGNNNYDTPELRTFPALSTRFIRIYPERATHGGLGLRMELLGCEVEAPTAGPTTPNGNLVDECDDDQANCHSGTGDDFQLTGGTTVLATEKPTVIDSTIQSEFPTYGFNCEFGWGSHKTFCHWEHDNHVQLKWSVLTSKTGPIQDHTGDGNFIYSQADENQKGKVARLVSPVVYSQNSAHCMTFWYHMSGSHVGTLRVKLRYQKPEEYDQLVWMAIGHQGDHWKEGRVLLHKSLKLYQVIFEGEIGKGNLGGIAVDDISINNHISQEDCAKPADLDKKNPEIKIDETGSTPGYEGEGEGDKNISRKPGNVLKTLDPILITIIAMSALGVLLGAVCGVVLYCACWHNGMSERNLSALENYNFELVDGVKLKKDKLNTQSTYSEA
# HIF activator: HIF pathway transcriptional activation | activation, % at 7.5 µM (by protocol) | U2OS HRE-luciferase reporter, luminescence; normalized: DMSO 0%, desferrioxamine 100% | 300,000 tested, 0.32% active;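 active = mean activation of at least 10% of the iron chelator positive control signal, with at least half of replicates also reaching 10%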
# V-ATPase pH: regulators of yeast V-ATPase proton transport; S. cerevisiae, pHLuorin cytosolic pH fluorescence; response, % at 10 µM; 350,000 tested, 0.37% active; AID 504577; in the data active = response mostly above about 7.3%, no sharp cut-off; inactive = mostly below about 5.4%; also: actives read high
# * = called active by the depositor; nt = no result given; ! = a repeat was not active. An excerpt weighted towards active compounds, which were near 3% of everything screened.
SMILES,T cruzi inh,CR mimetic SO,AI-2 QS mod,CendR NRP1 mod,HIF activator,V-ATPase pH
COc1c(C)cc(S(=O)(=O)N2CCOCC2)c(C)c1C,2.4,91.2,28.7,-10.9,-0.2,3.6
CSc1ccc(CCNC(=O)CCc2nnc3ccc(N4CCCC4)nn23)cc1,-26.2,106.1,3.3,-1.3,-0.4,-1.3
CC1(C)CC(N2CCN(c3ccccc3)CC2)=CC(=[N+]2CCCC2)C1,67.6*,128.2,16.6,1.9,0.2,-2.3
COc1cc(C)ccc1S(=O)(=O)N1CCCCCC1,-12.2,100.4,8.0,14.0,-0.4,-0.5
CC(C)Oc1ccc(/C=N/NC(=O)c2ccc(N(Cc3ccccc3)S(C)(=O)=O)cc2)cc1,13.2,100.7,11.3,4.1,0.2,3.3
O=C(O)c1ccc2cccc(O)c2n1,-0.2,108.0,22.2,0.3,40.3*,-4.0
COc1cc(Nc2ccc(C)cc2)c([N+](=O)[O-])nc1[N+](=O)[O-],60.3*,97.9,32.9,-0.1,-0.4,nt
COc1ccccc1-n1c(-c2ccccc2)c[nH]c1=S,-8.6,nt,32.7,14.7,5.4,-4.7
CCc1ccc(-c2cc(C(F)(F)F)n3nc(C(=O)Nc4c(C)nn(Cc5ccccc5C)c4C)cc3n2)s1,59.5*,103.1,1.8,8.5,-0.6,0.2
COc1ccc(C(=O)Oc2ccc3ccc(=O)oc3c2)cc1OC,-3.0,111.0,25.2,7.5,0.2,-0.9
O=C(N/N=C/c1c(O)ccc2ccccc12)c1cccnc1,66.2*,105.2,6.3,-135.2,83.4*,-2.4
O=C(COc1ccc(-c2ccccc2)cc1)Nc1cccnc1,nt,114.1,nt,-5.8,nt,-0.2
COc1ccc(Cl)cc1NC(=O)CCc1nc(-c2ccccc2F)no1,-0.8,99.9,-0.9,46.2*,1.8,-2.5
OCCOCCn1c(CCNc2nc(-c3ccc(Cl)cc3)cs2)nc2cc(Cl)c(Cl)cc21,21.2,97.7,-0.8,35.5*,1.5,3.5
CN(C)c1ccc(C2CNC(c3ccc(Cl)c([N+](=O)[O-])c3)c3[nH]c4ccccc4c32)cc1 (centres undefined),57.4*,111.3,-26.3,-12.5,0.2,0.3
COc1cccc(NC(=O)CN(C)C(=O)CN2C(=O)NC(C)(c3ccc(C)cc3)C2=O)c1 (centres undefined),nt,104.5,nt,19.4*,nt,-2.2
O=C(CCCN1C(=O)/C(=C/c2ccccc2Cl)SC1=S)NNC(=O)c1ccncc1,2.5,100.8,7.7,1.9,-2.0,-9.0
O=C(Nc1nccs1)C1(S(=O)(=O)c2ccc(Cl)cc2)CC1,-19.9,125.7,24.1,11.5,-0.2,3.6
O=C(COC(=O)c1c(Cl)ccc(Cl)c1Cl)NCC1CCCO1 (centres undefined),nt,93.3,nt,9.8,nt,-0.2
O=C(CCC1CCCN(Cc2ccncc2)C1)NCc1ccc(F)c(F)c1 (centres undefined),56.5*,98.1,10.3,3.8,-0.3,0.5
CCN(CC)S(=O)(=O)c1ccc(N2CCOCC2)c(NC(=O)c2cccc3ccccc23)c1,28.7,92.6,-3.8,-3.3,46.3*,-1.1
Cc1ccc(C(=O)N/N=C/c2c(O)ccc3ccccc23)cn1,66.9*,143.8,-18.6,-58.9,37.5*,0.6
COCCNC(=S)NCCc1ccc(Cl)cc1Cl,-8.9,95.8,6.9,4.9,-0.2,-0.3
CCCn1c(SCC(=O)Nc2ccc(OCC)cc2)nnc1C(C)C,-9.5,115.9,-1.9,-0.1,0.5,-4.6
Cc1ccc(NC(=O)COc2ccc3c(c2)OCO3)c(C)c1,nt,113.0,nt,15.9*,nt,-0.2
SMILES,T cruzi inh,CR mimetic SO,AI-2 QS mod,CendR NRP1 mod,HIF activator,V-ATPase pH
Cc1cccc(Cn2c(N(C)Cc3ccccc3)nc3c2c(=O)[nH]c(=O)n3C)c1,13.6,95.0,3.7,25.9*,-0.4,-1.4
CCOC(=O)c1c(N)nn(C(=O)CC)c1-c1ccccc1,-8.3,112.3,2.2,5.8,-0.6,0.3
Cc1cc(C)n(CC2CC(=O)N(c3ccccc3)C2=O)n1 (centres undefined),nt,119.1,30.7,29.2*,nt,4.1
O=C(Nc1ccccc1C(=O)N1CCOCC1)c1cc2ccccc2o1,-11.7,99.3,4.7,21.5*,-0.8,-0.4
CC(C)c1ccc(-n2c(-c3ccccc3)c[n+]3c2CCc2ccccc2-3)cc1,67.4*,nt,9.8,9.5,-1.6,-0.5
NC(=O)c1oc2ccccc2c1NC(=O)c1nc2ccccc2s1,7.9,92.4,10.5,24.1*,2.5,0.5
CCC(=O)N1CCN(c2nc3ccc(Br)cc3s2)CC1,-9.5,100.4,0.8,0.1,11.8*,1.0
Cn1c(N)c(C(=O)COC(=O)CC(NC(N)=O)c2ccc(Cl)cc2)c(=O)n(C)c1=O (centres undefined),nt,nt,nt,-4.9,nt,-3.9
CN(C)CCN(C(=O)c1ccc2c(c1)CCCC2)c1nc2c(F)cccc2s1,17.8,104.0,8.7,-2.4,1.9,-1.3
O=C(Cc1ccc(F)cc1)N1CCC(CC2CC(c3ccc(Cl)cc3)=NO2)(C(=O)NCC2CCCCC2)CC1 (centres undefined),40.2,93.5,13.4,24.6*,0.1,7.0
Cc1cc(Br)cn2c(Cc3ccsc3)c(C3CCCCC3)nc12,nt,nt,nt,35.1*,nt,nt
COc1cc(/C=N/Nc2nc(Nc3ccccc3)nc(N3CCOCC3)n2)ccc1OC(=O)c1ccco1,62.3*,94.2,2.1,3.2,0.2,-2.1
CSc1nsc(SCC(=O)N2CCc3ccccc32)n1,18.5,108.4,14.5,18.6*,0.0,2.7
COc1ccc(C2CC(c3ccc(Br)cc3)=NN2C(=S)Nc2ccccc2)cc1 (centres undefined),37.7,82.3,-10.5,0.8,0.8,0.7
CCCCNC(=O)COC(=O)c1cc(C)oc1C,-7.3,112.4,31.0,8.2,0.0,2.3
NC(=O)c1ccc(NC(=O)CCCNC(=O)c2ccc(Cl)cc2)cc1,-13.2,106.7,6.6,-1.0,-20.8,3.4
O=S(=O)(NCc1ccccn1)c1ccccc1,-29.6,104.2,35.6,4.3,-0.2,-0.4
Cn1c(-c2ccccc2)cc(=O)cc1-c1ccccc1,nt,nt,nt,15.1,nt,-0.3
O=[N+]([O-])c1cc(Cl)cc(/C=N\Nc2ccccn2)c1O,56.7*,128.1,48.3,6.1,20.8*,3.5
CCC(C)(C)NC(=O)CN(C(=O)c1snc(C(N)=O)c1N)c1ccc(OC)c(OC)c1,nt,105.8,nt,-9.1,nt,0.8
Cc1onc(-c2c(F)cccc2Cl)c1C(=O)NC(=S)Nc1c(C)n(C)n(-c2ccccc2)c1=O,-7.9,101.8,19.3,2.5,-0.3,2.6
COc1ccccc1-n1c(-c2ccccc2)c[n+]2c1CCc1ccccc1-2,76.3*!,144.1,41.4,-0.3,0.2,-1.7
